Values after ≈ are worked out from the molar mass of the structure shown.
Assays:
[1] = system: Bacillus subtilis; assay: Antibacterial activity against Bacillus subtilis NCIM 2063 after 18 hrs by disc diffusion method; format: functional
Procedure, shortened: (§1)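 Modified Kirby-Bauer disc diffusion. Plates inoculated with spore suspension (about 6 × 10⁴ spores mL^-1). Sterile 6 mm paper discs carried test samples at 10 mg mL^-1; ciprofloxacin disc as reference, DMF disc as negative control. Plates held 18 h at 37 °C. Inhibition zone diameters (mm) averaged over triplicate sets.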

[2] = system: Staphylococcus aureus; assay: Antibacterial activity against Staphylococcus aureus NCIM 2079 after 18 hrs by disc diffusion method; format: functional; procedure, shortened: as §1
[3] = system: Escherichia coli; assay: Antibacterial activity against Escherichia coli NCIM 2065 after 18 hrs by disc diffusion method; format: functional; procedure, shortened: as §1
[4] = Anthelmintic activity against Megascoplex konkanensis ICARBC 211 assessed as mean death time; format: functional
Procedure, shortened: (§2)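 Earthworms exposed to test suspensions at 2 mg mL^-1 (0.2% w/v), made by triturating compound with Tween 80 (0.5%) and distilled water, then mechanically stirred 30 min. Mebendazole suspension prepared alike as reference. Paralysis and death times recorded; death confirmed by no movement in 50 °C water. Means from triplicate sets.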

[5] = system: Aspergillus niger; assay: Antifungal activity against Aspergillus niger MUCC 177 after 48 hrs by disc diffusion method; format: functional
Procedure, shortened: (§3)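 Agar well diffusion on plates inoculated with spore suspension in normal saline from cultures on Sabouraud's broth. Wells punched and loaded with test samples or griseofulvin at 10 mg mL^-1, with DMSO as negative control. Incubated 48 h at 37 °C.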

[6] = system: Candida albicans; assay: Antifungal activity against Candida albicans MUCC 29 after 48 hrs by disc diffusion method; format: functional; procedure, shortened: as §3
[7] = system: Pontoscolex corethrurus; assay: Anthelmintic activity against Pontoscolex corethrurus ICARBC 408 assessed as mean death time; format: functional
Procedure, shortened: (§4)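 Earthworms exposed to test suspensions at 2 mg mL−1, prepared by triturating compound with Tween 80 (0.5%) and distilled water, stirring 30 min, then diluting to 0.2% w/v. Mebendazole suspension was made the same way. Death was confirmed by moving worms into 50 °C warm water and looking for movement. Mean death time (min) taken from triplicate sets.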

[8] = system: Microsporum audouinii; assay: Antifungal activity against Microsporum audouinii MUCC 545 after 48 hrs by disc diffusion method; format: functional; procedure, shortened: as §3
[9] = system: Trichophyton benhamiae; assay: Antifungal activity against Trichophyton mentagrophytes MUCC 665 after 48 hrs by disc diffusion method; format: functional, Arthroderma benhamiae; procedure, shortened: as §3
[10] = system: Bacillus subtilis; assay: Antibacterial activity against Bacillus subtilis NCIM 2063 after 18 hrs by tube dilution method; format: functional; settings: NCIM 2063, 18 h
Procedure, shortened: (§5)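 Tube dilution MIC. Stock diluted in sterile broth to seven concentrations from 200 to 3.1 […]. Each tube inoculated with one loopful of test bacterium and incubated 18 h at 37 °C. MIC read from presence or absence of growth.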

[11] = system: Microsporum audouinii; assay: Antifungal activity against Microsporum audouinii MUCC 545 after 48 hrs by tube dilution method; format: functional
Procedure, shortened: (§6)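 Tube dilution MIC as for bacteria (seven concentrations, 200–3.1 […]), with DMSO in place of DMF. Tubes inoculated with fungal culture and incubated 48 h at 37 °C. MIC read from presence or absence of growth.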

[12] = system: Trichophyton benhamiae; assay: Antifungal activity against Trichophyton mentagrophytes MUCC 665 after 48 hrs by tube dilution method; format: functional, Arthroderma benhamiae; procedure, shortened: as §6
[13] = system: Pontoscolex corethrurus; assay: Anthelmintic activity against Pontoscolex corethrurus ICARBC 408 assessed as mean paralyzing time; format: functional; procedure, shortened: as §2
[14] = system: Pseudomonas aeruginosa; assay: Antibacterial activity against Pseudomonas aeruginosa NCIM 2034 after 18 hrs by disc diffusion method; format: functional; procedure, shortened: as §1
[15] = system: Candida albicans; assay: Antifungal activity against Candida albicans MUCC 29 after 48 hrs by tube dilution method; format: functional; procedure, shortened: as §6
[16] = Anthelmintic activity against Megascoplex konkanensis ICARBC 211 assessed as mean paralyzing time; format: functional; procedure, shortened: as §2
[17] = system: Pseudomonas aeruginosa; assay: Antibacterial activity against Pseudomonas aeruginosa NCIM 2034 after 18 hrs by tube dilution method; format: functional; settings: NCIM 2034, 18 h; procedure, shortened: as §5
[18] = system: Eudrilus; assay: Anthelmintic activity against Eudrilus sp. assessed as mean paralyzing time; format: functional; procedure, shortened: as §2
[19] = system: Eudrilus; assay: Anthelmintic activity against Eudrilus sp. assessed as mean death time; format: functional; procedure, shortened: as §4
[20] = system: Escherichia coli; assay: Antibacterial activity against Escherichia coli NCIM 2065 after 18 hrs by tube dilution method; format: functional; settings: NCIM 2065, 18 h
[21] = system: Staphylococcus aureus; assay: Antibacterial activity against Staphylococcus aureus NCIM 2079 after 18 hrs by tube dilution method; format: functional; settings: NCIM 2079, 18 h; procedure, shortened: as §5

| Compound | inhibition zone (IZ) [1] | inhibition zone (IZ) [2] | inhibition zone (IZ) [3] | TIME [4] | inhibition zone (IZ) [5] | inhibition zone (IZ) [6] | Time [7] | inhibition zone (IZ) [8] | inhibition zone (IZ) [9] | MIC [10] | MIC [11] | MIC [12] | Time [13] | inhibition zone (IZ) [14] | MIC [15] | TIME [16] | MIC [17] | Time [18] | Time [19] | MIC [20] | also measured |
| --- | --- | --- | --- | --- | --- | --- | --- | --- | --- | --- | --- | --- | --- | --- | --- | --- | --- | --- | --- | --- | --- |
| COC(=O)[C@@H](NC(=O)c1cc(I)c(-c2nc3cc(C)c(C)cc3[nH]2)c(I)c1)[C@@H](C)O | 20 mm | 13 mm | 16 mm | 0.987 h | 15 mm | 19 mm | 78.32 min | 8 mm | 10 mm | 6 µg/mL (≈ 9.48 µM) | 25 µg/mL (≈ 39.5 µM) | 10 µg/mL (≈ 15.8 µM) | 40.6 min | 23 mm | 6 µg/mL (≈ 9.48 µM) | 0.587 h | 6 µg/mL (≈ 9.48 µM) | 31.22 min | 69.45 min | 12.5 µg/mL (≈ 19.7 µM) | MIC [21]: 12.5 µg/mL (≈ 19.7 µM) |
| Cc1cc2nc(-c3c(I)cc(C(=O)N[C@@H](Cc4ccccc4)C(=O)N[C@H](C(=O)N4CCC[C@H]4C(=O)O)C(C)C)cc3I)[nH]c2cc1C | 17 mm | 13 mm | 18 mm | 0.698 h | 15 mm | 17 mm | 50.13 min | 11 mm | 13 mm | 6 µg/mL (≈ 6.96 µM) | 12.5 µg/mL (≈ 14.5 µM) | 6 µg/mL (≈ 6.96 µM) | 34.13 min | 24 mm | 6 µg/mL (≈ 6.96 µM) | 0.44 h | 12.5 µg/mL (≈ 14.5 µM) | 27.1 min | 44.1 min | 25 µg/mL (≈ 29 µM) | MIC [21]: 25 µg/mL (≈ 29 µM) |
| COC(=O)[C@@H]1CCCN1C(=O)[C@@H]1CCCN1C(=O)[C@@H]1CCCN1C(=O)c1cc(-c2nc3ccc([N+](=O)[O-])cc3[nH]2)ccc1O | 14 mm | 11 mm | 17 mm | 0.569 h | 17 mm | 24 mm | 40.38 min | 13 mm | 17 mm | 6 µg/mL (≈ 9.92 µM) | 6 µg/mL (≈ 9.92 µM) | 12.5 µg/mL (≈ 20.7 µM) | 30.59 min | 27 mm | 6 µg/mL (≈ 9.92 µM) | 0.425 h | 6 µg/mL (≈ 9.92 µM) | 26.67 min | 37.44 min | 25 µg/mL (≈ 41.3 µM) | MIC [21]: 12.5 µg/mL (≈ 20.7 µM) |
| COC(=O)[C@@H]1CCCN1C(=O)[C@H](Cc1cnc[nH]1)NC(=O)c1cc(I)c(-c2nc3cc(C)c(C)cc3[nH]2)c(I)c1 | 14 mm | 11 mm | 17 mm | 0.379 h | 13 mm | 16 mm | 29.58 min | 9 mm | 12 mm | 6 µg/mL (≈ 7.83 µM) | 25 µg/mL (≈ 32.6 µM) | 6 µg/mL (≈ 7.83 µM) | 17.52 min | 24 mm | 6 µg/mL (≈ 7.83 µM) | 0.229 h | 6 µg/mL (≈ 7.83 µM) | 13.48 min | 23.98 min | 12.5 µg/mL (≈ 16.3 µM) | MIC [21]: 12.5 µg/mL (≈ 16.3 µM) |
| COC(=O)[C@H](Cc1ccc(O)cc1)NC(=O)[C@H](Cc1cnc[nH]1)NC(=O)c1ccc(-c2nc3cc(C)c(C)cc3[nH]2)cc1 | 14 mm | 10 mm | 15 mm | 0.377 h | 16 mm | 16 mm | 29.18 min | 8 mm | 13 mm | 6 µg/mL (≈ 10.3 µM) | 25 µg/mL (≈ 43.1 µM) | 6 µg/mL (≈ 10.3 µM) | 17.55 min | 19 mm | 12.5 µg/mL (≈ 21.5 µM) | 0.228 h | 12.5 µg/mL (≈ 21.5 µM) | 13.49 min | 23.98 min | 25 µg/mL (≈ 43.1 µM) | MIC [21]: 12.5 µg/mL (≈ 21.5 µM) |
| COC(=O)[C@H](Cc1ccccc1)NC(=O)[C@@H]1CCCN1C(=O)[C@@H]1CCCN1C(=O)c1ccc(-c2nc3cc(C)c(C)cc3[nH]2)cc1 | 13 mm | 8 mm | 16 mm | 1.04 h | 14 mm | 16 mm | 72.24 min | 9 mm | 13 mm | 12.5 µg/mL (≈ 20.1 µM) | 25 µg/mL (≈ 40.2 µM) | 6 µg/mL (≈ 9.65 µM) | 49.35 min | 20 mm | 6 µg/mL (≈ 9.65 µM) | 0.613 h | 6 µg/mL (≈ 9.65 µM) | 32.82 min | 53.34 min | 25 µg/mL (≈ 40.2 µM) | MIC [21]: 25 µg/mL (≈ 40.2 µM) |
| COC(=O)[C@H](C)NC(=O)[C@@H](NC(=O)[C@H](C)NC(=O)c1cc(-c2nc3cc(C)c(C)cc3[nH]2)ccc1O)C(C)C | 13 mm | 9 mm | 16 mm | 0.578 h | 16 mm | 18 mm | 41.79 min | 10 mm | 14 mm | 6 µg/mL (≈ 11.2 µM) | 6 µg/mL (≈ 11.2 µM) | 6 µg/mL (≈ 11.2 µM) | 29.89 min | 19 mm | 6 µg/mL (≈ 11.2 µM) | 0.426 h | 6 µg/mL (≈ 11.2 µM) | 25.55 min | 36.23 min | 25 µg/mL (≈ 46.5 µM) | MIC [21]: 25 µg/mL (≈ 46.5 µM) |

Source: ChEMBL document CHEMBL1146375, “Synthetic studies on novel benzimidazolopeptides with antimicrobial, cytotoxic and anthelmintic potential” (2007)
